In the EternaBench riboswitch data:

Tested on: MS2 coat protein
Experiment: apparent Kd, MS2 coat protein; higher = weaker binding; RNA-MaP array; FMN 200 µM where present
Summary of the method: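 The apparent Kd comes from binding curves fitted cluster by cluster, filtered, and summarised as a median. Those curves followed SNAP-549-labelled MS2 coat protein from 0.7 or 1.5 nM, doubling to 3 µM, on Illumina sequencing-chip clusters where stalled E. coli RNA polymerase had transcribed the designs, without and then with constant ligand. The buffer was 100 mM Tris-HCl pH 7.5, 80 mM KCl, 4 mM MgCl2, BSA, DTT, yeast tRNA and Tween-20, and green signal was normalised to red-channel RNA signal and control-cluster median Fmax.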

[1] = designed as: OFF switch for flavin mononucleotide, no ligand
[2] = ligand present: flavin mononucleotide, designed as: OFF switch for flavin mononucleotide
[3] = designed as: ON switch for flavin mononucleotide, no ligand
[4] = ligand present: flavin mononucleotide, designed as: ON switch for flavin mononucleotide

Row | Sequence | apparent Kd [1] [nM] | apparent Kd [2] [nM] | apparent Kd [3] [nM] | apparent Kd [4] [nM]
1 | UAAAAUCAUGUAGGAUAUGCGUGGCGAAGCUAUGCAGAAGGACAUGAGGAUCACCCAUGUCUUAGCUAGCGUACUAGCUUAAAG | 12.9 | 49.7 |  | 
2 | GGAGCCGGCACCGAGGAUAUUCAUAUUAAAACAUGAGGAUCACCCAUGUGGGCCAGAAGGCCUUGGGAGAAGGCGGAUCGGCUCG |  |  | 305 | 30
3 | UUUAAUCGAAACAUGAGGAUCACCCAUGUGUUGUAAUUAACAUAGGAUAUUUGUAUACUUUUAUAAGAGAAGGAUGAUAAUACU |  |  | 21.2 | 15.8
4 | UGUUGUAUUACAGGAUAUCUAUUAGGUUUAUUUAGAGAAGGGUAUUCACAUGAGGAUCACCCAUGUAUAUACGAGGAAGUUGUG |  |  | 56.2 | 63.3
5 | AUGGUGUGAUAGGAUAUUGCUGGGUCAACCUUUUAAGAAGGGUCUACAUGAGGAUCACCCAUGUGGGUGUCCCU | 65.3 | 60.2 |  | 
6 | CGAUAUAUGAAGGGCGAACACGCACAUGAGGAUCACCCAUGUAGAAGGCGAUCCGCAACGCGGAUCGAGGAUAUAUAGUAUACA | 35.6 | 42.4 |  | 
7 | GCGAAUUAGUGAGGAUAUACAUAAUUUAAAACUGUAGAAGGCACAAUCCUCAAGACAUGAGGAUCACCCAUGUGAUAUUAAGCU | 46 | 158 |  | 
8 | AUACUCAUGUAAGGAUAUGCAGCCGUUUCGGCUGCAGAAGGUACUAUAAUACAUGAGGAUCACCCAUGUCUAUAAAAUAAAGAC |  |  | 60.6 | 41.5
9 | CGUGCUAUGUAGAAGGCAGAUCUGAUUCAGAUCUGAGGAUAUACAUGAGGAUCACCCAUGUUAUGCACCAGCACGAGAGUGCAC |  | 11.5 |  | 
10 | AUCUUGUAAGGAUAUCUGACAAGUGACGAAAGUCACAGUUCAGAGAAGGUACAUGAGGAUCACCCAUGUAGAAC | 17.6 | 20.3 |  | 
11 | AGUAAAGGCCUGAGGUGUCCGAACAUGAGGAUCACCCAUGUAGAGGAUAUAGGUGGAAGUGACGCCUAGAAGGCUACGUGUCAU | 8.8 | 11 |  | 
12 | UUCAUCAAUGAAGGAUAUCUAUGUCCAACAUGAGGAUCACCCAUGUUGAGGAUCACCUAUGUAAAGGAGAAGGUUAAUAUAACU |  |  | 6.96 | 6.42
13 | UCGAUAAGGAGAGGAUAUGGACAUGAGGAUCACCCAUGUACAUGGGAAUAUAUACUGAAUUUUUACUAGAAGGCUUACAUAAAU | 14.7 | 12.4 |  | 
14 | GCCAUCGCAUGAGGAUAUGGCACCGGUUCGGUGCCAGAAGGCAUGUCAAAUGACAUGAGGAUCACCCAUGUAGUUAAGAUGGCA |  |  | 215 | 14.7
15 | GUGCACAUUCGAGGAUAUCGGAGAGGGAUCCUUCGAGAAGGCGAUUCAUGCUGUGUUAUUCUGGACAUGAGGAUCACCCAUGUG |  |  | 265 | 125
16 | GCCGAUUAAGUCAGGAUAUACCUAUGGAUACAUAGGUAGAAGGGACAUGAGGAUCACCCAUGUUCCUCAGCGGC | 16.6 | 50.2 |  | 
17 | GGCGCCCGGGCGGAGUCCCACACACAUGAGGAUCACCCAUGUAGAAGGCGCUGCCGCAAGGUCAGCGAGGAUAUACAUUAAGGA | 14.8 | 45.8 |  | 
18 | CCAUCGUGUGUGAGGAUAUGCUGGUCCUUGGAUCAGCAGAAGGCACAUGAGGAUCACCCAUGUGAAAACGAUGG | 17.9 | 56.4 |  | 
19 | AUAUGACAUGAGGAUCACCCAUGUGAGGAUAUAUGCGCAGGUCCAGGGACGGCUGUGCAUAGAAGGUGCUUGGG | 307 | 268 |  | 
20 | AGGUCAACCACAGGAUAUGGCUAGCAUAGCUAGCCAGAAGGGUGGUCGUUGCCAUGUACAUACAUGAGGAUCACCCAUGUAUCC |  |  | 179 | 54.7
21 | ACUGGUCGAGGAUAUACAUGAGGAUCACCCAUGUCGAUCAACCAGCGAUAGCUGGAAUGUAGAAGGCGACCAGU | 200 | 446 |  | 
22 | AGUUGGCGAGGAUAUACAUGAGGAUCACCCAUGUGAGAGAUACUAGUGAGGUCGAUUGGUAGAAGGCGCUGACA | 132 | 106 |  | 
23 | CGAUAGGACAGAGGAUAUACGUGCUAGAGAUACUAGCAAAAUUUCCUCACAUGAGGAUCACCCAUGUAGAAGGCUGUCCUAUCG | 15.6 | 439 |  | 
24 | AAGAAGUGAGGAUAUCGAAGACUGUCGAAAAGACAGUCGAACGAGAAGGCACAUGAGGAUCACCCAUGUAAGAA | 24.1 | 34.5 |  | 
25 | AAGUAACAUGAGGAUCACCCAUGUGAGGAUAUGAUUUAAGUUGUAAAAGUAAUAAAGGUCAGAAGGUAUGUGAA | 62.1 | 61.1 |  | 

Row | Sequence | apparent Kd [1] [nM] | apparent Kd [2] [nM] | apparent Kd [3] [nM] | apparent Kd [4] [nM]
26 | AGCACGAAAGUGCAACGAUGUACGAGAAGGACAUGAGGAUCACCCAUGUUGCUGUAACAGCACAUGUAGGAUAUCGUACAUCGA | 166 | 180 |  | 
27 | GUUCUUCCUGUGAGGAUAUCCAUGUGUCGGUUUGUGGAGAAGGUACAUGAGGAUCACCCAUGUCACCCGCGUUU | 14.8 | 16.3 |  | 
28 | ACGAGACUCGUGAGGAUAUCGUGUUGUAAGCAGAUCGAGAAGGCACAUGAGGAUCACCCAUGUUUACUGCCACA | 17 | 21.9 |  | 
29 | UAUUAUUGCAAGGAUAUGCUUUUUAUUUCUUUUGCAGAAGGUGCAACAUGAGGAUCACCCAUGUUUCCGGGUAU | 19.7 | 28.9 |  | 
30 | AAGGAUCGAGGAUAUACAUAGAUACAGAUUCAUGUAGAACUACAUGAGGAUCACCCAUGUAGAAGGCGAUCAUA | 27.1 | 127 |  | 
31 | CUUAUGUCAGGAUAUCAGUAGUAAAAAAAAAAAAUUACUACUGAGAAGGGACAUGAGGAUCACCCAUGUCCAUU | 30.9 | 31.2 |  | 
32 | UAAAUGUGAGGAUAUUCGAAUAACUCGGAGACGAGUUGUUCGGAGAAGGCACAUGAGGAUCACCCAUGUUCCUU | 22.5 | 216 |  | 
33 | UGCCCUCUUAAGGAUAUAUUGGACGAGCGACCAAUAGAAGGUGGGACAUGAGGAUCACCCAUGUGCAGACAUCC | 23.2 | 22.7 |  | 
34 | AAGUUUUUACAAGGAUAUCAUUUGUUUCUAAAUUCAACAUGAGGAUCACCCAUGUAACAAUGGAGUGAGAAGGUGUGUUGGCAA |  |  | 101 | 84.6
35 | AAAAAGUGAGGAUAUACAUGAAAAAAAAAAAAAAAAAAAAAACAUGAGGAUCACCCAUGUAGAAGGCGCAAAAA | 55.1 | 45.7 |  | 
36 | GGAUAACAUGAGGAUCACCCAUGUACAUGGGUACAAGGAUAUGUAAAAUAAAACAAACAAACAGAAGGUGUAAAAA |  |  | 708 | 1450
37 | CGUGCAAGUGUAGGAUAUGGUUAUCUAUGUCUAGUUACUAGACAUAGAUAACCAGAAGGACAUGAGGAUCACCCAUGUAGCACG | 7.5 | 17.6 |  | 
38 | UUUGAAUAGGUAGGAUAUACUUUCAAUUUUCUUUUCCUUACAUGAGGAUCACCCAUGUUUACAUUGUAGAAGGACCUCAUUGAU | 215 | 173 |  | 
39 | GGAUAGGACAGAGGAUAUACGUGCUAGUGAUACUAGCAAAAUUUCCUCACAUGAGGAUCACCCAUGUAGAAGGCUGUCCUAUCG | 15.5 | 453 |  | 
40 | CAACUGAGCGUAAAUUACCUGAACAUGAGGAUCACCCAUGUGGAGGAUAUUGACUUAGCAAAACUCGAGAAGGCCACUGGGUAG | 44.6 | 18.5 |  | 
41 | ACAUGAGAGUUAGGAUAUCUUGUACCUACAUGUGACAUGAGGAUCACCCAUGUGGUAAGUAUGAGGGAGAAGGAACAGAUAUGU |  |  | 43.9 | 33.9
42 | CCUCAUUGGCAGGAUAUCAGCACUAACGUGGUAUGAGAAGGGUCGACAUGAGGAUCACCCAUGUCAAUUGUCUG | 31.2 | 122 |  | 
43 | AGGAGGUGAGGAUAUGCUGCUCGUCACUUGCGUGAUGAGUAGCAGAAGGCACAUGAGGAUCACCCAUGUAAAGA | 117 | 105 |  | 
44 | GCACGAGACUAAGGAUAUGGAGUGUCUACAUUAAACAUGAGGAUCACCCAUGUAAAGAGUACGAUUCAGAAGGUAGAGACGUGC |  |  | 51.5 | 23.5
45 | GCGUCAGAAUUAAUUGUGACAGACAGAAGGCAAUAGUAUGUGACAGACAUGAGGAUCACCCAUGUUGAGGAUAUGUAUUGACAC | 6.6 | 7.36 |  | 
46 | UGCUAGAACCUAGGAUAUCCUAGGUUGGUGGUGCUUGGUGACCGGACAUGAGGAUCACCCAUGUAGGAGAAGGAGGUUGCUAAG | 37.8 | 41.2 |  | 
47 | AAGGUACGAGGAUAUGCAUAGAUACAGACACAUGUUCAAGUACAUGAGGAUCACCCAUGUAGAAGGCGUAUAUA | 43.5 | 61.8 |  | 
48 | UUAACAUGAGGAUCACCCAUGUAAAGAACGGUUAAUUAAAGUGAGGAUAUACAAAAUUUUAUAUUGUAGAAGGCACUGGGUACA |  |  |  | 22.9
49 | GUAGCAACAUGAGGAUCACCCAUGUAGGAUAUCGCUAUUGUAAUCAUGAAACAUGAUUACAAUAGCGAGAAGGACAUAUGCUAC | 6.93 | 10.2 |  | 
